Experimental data reported in ChEMBL document CHEMBL1121866, “Synthesis of 5'-thymidinyl bis(1-aziridinyl)phosphinates as antineoplastic agents” (1981).

Legend:
Type in all cases: functional
Mus musculus [1] = experiment: Compound was evaluated for antitumor activity against L1210 leukemia in mice by NCI screener test at a dose of 200 mg/kg
Method in brief: (§1)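 Tested in mice bearing L1210 or P-388 leukemia in the National Cancer Institute screening program under NCI standard assay protocols. Read-out is survival as % T/C, treated versus control, at each dose level.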

Mus musculus [2] = experiment: Compound was evaluated for antitumor activity against L1210 leukemia in mice by NCI screener test at a dose of 100 mg/kg; method in brief: as §1
Mus musculus [3] = experiment: Compound was evaluated for antitumor activity against L1210 leukemia in mice by NCI screener test at a dose of 50 mg/kg; method in brief: as §1
Mus musculus [4] = experiment: Compound was evaluated for antitumor activity against L1210 leukemia in mice by W screener test at a dose of 250 mg/kg
Mus musculus [5] = experiment: Compound was evaluated for antitumor activity against L1210 leukemia in mice by W screener test at a dose of 500 mg/kg
Method in brief: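 L1210 leukemia in mice, run at Virginia Commonwealth University by G. L. Wampler at higher dose levels, following NCI standard assay guidelines. Activity is reported as survival % T/C.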

Mus musculus [6] = experiment: Compound was evaluated for antitumor activity against P-388 leukemia in mice by NCI screener test at a dose of 100 mg/kg; method in brief: as §1
Mus musculus [7] = experiment: Compound was evaluated for antitumor activity against P-388 leukemia in mice by NCI screener test at a dose of 200 mg/kg; method in brief: as §1
Mus musculus [8] = experiment: Compound was evaluated for antitumor activity against P-388 leukemia in mice by NCI screener test at a dose of 25 mg/kg; method in brief: as §1
Mus musculus [9] = experiment: Compound was evaluated for antitumor activity against P-388 leukemia in mice by NCI screener test at a dose of 50 mg/kg; method in brief: as §1

| SMILES | T/C (Mus musculus [1]) | T/C (Mus musculus [2]) | T/C (Mus musculus [3]) | T/C (Mus musculus [4]) | T/C (Mus musculus [5]) | T/C (Mus musculus [6]) | T/C (Mus musculus [7]) | T/C (Mus musculus [8]) | T/C (Mus musculus [9]) |
| --- | --- | --- | --- | --- | --- | --- | --- | --- | --- |
| Cc1cn([C@H]2C[C@H](O)[C@@H](CO[P+]([O-])(N3CC3(C)C)N3CC3(C)C)O2)c(=O)[nH]c1=O (stereo partly drawn) | 124% | 105% | 94% | – | – | – | – | – | – |
| Cc1cn([C@H]2C[C@H](O)[C@@H](CO[P+]([O-])(N3CC3)N3CC3)O2)c(=O)[nH]c1=O | 94% | 100% | 107% | – | – | – | – | – | – |
| CC(=O)O[C@H]1C[C@H](n2cc(C)c(=O)[nH]c2=O)O[C@@H]1CO[P+]([O-])(N1CC1)N1CC1 | 112% | – | 107% | 111% | 111% | 124% | 142% | 104% | 112% |
| CC(=O)O[C@H]1C[C@H](n2cc(C)c(=O)[nH]c2=O)O[C@@H]1CO[P+]([O-])(N1CC1(C)C)N1CC1(C)C (stereo partly drawn) | 123% | 112% | 110% | 125% | 137% | 141% | 154% | 110% | 138% |
